Data reported in ChEMBL document CHEMBL4311947, “Discovery of Novel Naphthylphenylketone and Naphthylphenylamine Derivatives as Cell Division Cycle 25B (CDC25B) Phosphatase Inhibitors: Design, Synthesis, Inhibition Mechanism, and in Vitro Efficacy against Melanoma Cell Lines” (J Med Chem, 2019).
Activity calls are given as the source filed them. No cut-off for these calls is given here.

Assays:
[1] = molecular target: T1, M-phase inducer phosphatase 2 (Homo sapiens, UniProt P30305); test: Non-competitive inhibition of N-terminal His6-tagged human CDC25B (377 to 550 residues) expressed in Escherichia coli BL21(DE3) cells using OMFP as substrate by double reciprocal Lineweaver-Burk plot analysis
T1 sequence (P30305 whole entry): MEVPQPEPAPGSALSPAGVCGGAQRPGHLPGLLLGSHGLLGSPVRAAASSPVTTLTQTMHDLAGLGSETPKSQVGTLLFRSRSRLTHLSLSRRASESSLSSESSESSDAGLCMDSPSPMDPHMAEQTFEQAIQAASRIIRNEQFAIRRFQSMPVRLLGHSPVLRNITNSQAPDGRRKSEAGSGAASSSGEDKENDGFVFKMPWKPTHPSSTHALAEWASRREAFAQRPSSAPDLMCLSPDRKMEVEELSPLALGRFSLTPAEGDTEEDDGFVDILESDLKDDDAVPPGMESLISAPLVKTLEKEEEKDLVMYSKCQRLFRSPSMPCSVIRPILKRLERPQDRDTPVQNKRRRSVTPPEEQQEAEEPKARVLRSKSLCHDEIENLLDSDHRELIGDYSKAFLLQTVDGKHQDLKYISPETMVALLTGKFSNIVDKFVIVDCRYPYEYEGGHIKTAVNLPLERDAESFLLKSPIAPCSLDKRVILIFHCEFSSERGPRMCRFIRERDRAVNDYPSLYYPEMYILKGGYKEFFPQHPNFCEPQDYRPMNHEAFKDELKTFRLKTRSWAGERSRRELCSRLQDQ
How it was run: (§1)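 Recombinant CDC25 form (15–25 nM) in 20 mM Tris-HCl pH 7.8, 0.5 mM TCEP, 1% (v/v) DMSO, with or without inhibitor. Reaction started with 0.5–25 µM OMFP; O-methylfluorescein formation followed continuously at 30°C (ex 485/em 530 nm). Initial rates (AU/min) analysed in Lineweaver-Burk plots for Vmax, KM and mechanism; Ki averaged from at least three independent experiments, only roughly estimated for mixed inhibition.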

[2] = molecular target: T2, M-phase inducer phosphatase 2 (Homo sapiens) (UniProt P30305); test: Inhibition of N-terminal His6-tagged human CDC25B (377 to 550 residues) expressed in Escherichia coli BL21(DE3) cells assessed as reduction in Vmax using OMFP as substrate by double reciprocal Lineweaver-Burk plot analysis; how it was run: as §1
T2 sequence (whole entry): T1 sequence (P30305 whole entry)

[3] = molecular target: T1, M-phase inducer phosphatase 2; test: Uncompetitive inhibition of N-terminal His6-tagged human CDC25B (377 to 550 residues) expressed in Escherichia coli BL21(DE3) cells using OMFP as substrate by double reciprocal Lineweaver-Burk plot analysis; how it was run: as §1
[4] = molecular target: T1, M-phase inducer phosphatase 2; test: Mixed inhibition of N-terminal His6-tagged human CDC25B (377 to 550 residues) expressed in Escherichia coli BL21(DE3) cells using OMFP as substrate by double reciprocal Lineweaver-Burk plot analysis; how it was run: as §1
[5] = molecular target: T2, M-phase inducer phosphatase 2 (Homo sapiens); test: Inhibition of N-terminal His6-tagged human CDC25B (377 to 550 residues) expressed in Escherichia coli BL21(DE3) cells at 3 uM by spectrofluorimetric analysis
How it was run: (§2)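 Intrinsic fluorescence of 1 µM recombinant CDC25B in 20 mM Tris·HCl pH 7.8, 0.5 mM TCEP, 0.5% (v/v) DMSO, recorded at 20°C with 280 nm excitation and 10 nm slits, without or with added NPA derivative. OMFP substrate omitted.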

[6] = molecular target: T2, M-phase inducer phosphatase 2 (Homo sapiens); test: Inhibition of N-terminal His6-tagged human CDC25B (377 to 550 residues) expressed in Escherichia coli BL21(DE3) cells at 1.5 uM by spectrofluorimetric analysis; how it was run: as §2
[7] = molecular target: T3, M-phase inducer phosphatase 3 (Homo sapiens, UniProt P30307); test: Inhibition of N-terminal His6-tagged human CDC25C (280 to 454 residues) expressed in Escherichia coli BL21(DE3) cells using OMFP as substrate by double reciprocal Lineweaver-Burk plot analysis; how it was run: as §1
T3 sequence (P30307 whole entry): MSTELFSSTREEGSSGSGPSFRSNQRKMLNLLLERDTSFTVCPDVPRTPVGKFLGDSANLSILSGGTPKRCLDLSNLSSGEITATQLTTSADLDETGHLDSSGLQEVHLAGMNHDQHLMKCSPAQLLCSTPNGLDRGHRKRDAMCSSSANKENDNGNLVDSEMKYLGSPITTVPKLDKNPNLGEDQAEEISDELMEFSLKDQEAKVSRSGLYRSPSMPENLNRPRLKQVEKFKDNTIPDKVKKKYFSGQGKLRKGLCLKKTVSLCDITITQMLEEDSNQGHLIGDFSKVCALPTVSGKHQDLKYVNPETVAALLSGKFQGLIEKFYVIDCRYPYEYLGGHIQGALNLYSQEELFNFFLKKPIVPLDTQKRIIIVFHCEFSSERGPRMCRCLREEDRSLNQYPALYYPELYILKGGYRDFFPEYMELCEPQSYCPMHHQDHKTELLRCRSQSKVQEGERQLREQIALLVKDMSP

[8] = molecular target: T2, M-phase inducer phosphatase 2 (Homo sapiens); test: Inhibition of N-terminal His6-tagged human CDC25B (377 to 550 residues) expressed in Escherichia coli BL21(DE3) cells at 4 uM by spectrofluorimetric analysis; how it was run: as §2
[9] = molecular target: T4, M-phase inducer phosphatase 1 (Homo sapiens, UniProt P30304); test: Inhibition of N-terminal His6-tagged human CDC25A (336 to 508 residues) expressed in Escherichia coli BL21(DE3) cells using OMFP as substrate by double reciprocal Lineweaver-Burk plot analysis; how it was run: as §1
T4 sequence (P30304 whole entry): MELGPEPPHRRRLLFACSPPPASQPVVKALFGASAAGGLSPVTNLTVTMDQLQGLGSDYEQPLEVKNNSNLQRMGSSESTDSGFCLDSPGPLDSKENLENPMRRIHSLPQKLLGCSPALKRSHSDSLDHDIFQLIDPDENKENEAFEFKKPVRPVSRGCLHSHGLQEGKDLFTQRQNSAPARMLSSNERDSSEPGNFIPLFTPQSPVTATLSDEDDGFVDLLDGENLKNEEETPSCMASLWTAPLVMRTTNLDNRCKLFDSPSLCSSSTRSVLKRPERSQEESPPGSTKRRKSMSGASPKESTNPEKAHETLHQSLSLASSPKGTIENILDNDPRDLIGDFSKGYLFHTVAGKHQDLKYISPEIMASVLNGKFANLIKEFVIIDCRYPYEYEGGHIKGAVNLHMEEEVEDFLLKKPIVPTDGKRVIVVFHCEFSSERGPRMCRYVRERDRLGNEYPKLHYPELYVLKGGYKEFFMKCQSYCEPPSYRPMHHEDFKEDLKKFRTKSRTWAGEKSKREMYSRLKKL

A2058 = test: Cytotoxicity against human A2058 cells at 50 uM after 48 hrs by MTT assay; format: functional, cell-based
How it was run: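 Cells seeded at 4×10^4/well, treated 24 h after plating with inhibitor or 0.5% (v/v) DMSO vehicle for 24, 48 or 72 h. MTT added, 3 h at 37°C under 5% CO2, formazan solubilised, absorbance at 570 nm. Viability in arbitrary units, mean ± SE of at least three independent experiments versus control. Cells grown in DMEM/10% FBS at 37°C, 5% CO2; BJ-5ta cultured in 4:1 DMEM/Medium 199 with hygromycin B.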

In the case of `CCOC(=O)c1ccccc1Nc1ccc(OC)c2ccccc12`, the Ki [1] is reported as 6.9 µM and the inhibition [2] is reported as “Active”.

With `O=C(O)c1ccccc1Nc1cccc2ccccc12` the inhibition [2] was “Active” and the Ki [3] was 22 µM.

With `COc1cc(C(=O)c2ccccc2C(=O)O)c2ccccc2c1` the inhibition [2] was “Active” and the Ki [4] was 36 µM.

With `O=C(O)c1ccccc1Nc1ccc(O)c2ccccc12` the Ki [1] was 2.7 µM and the inhibition [2] was “Active”.

With `COc1ccc(C(=O)c2ccccc2C(=O)O)c2ccccc12` the Ki [1] was 7.1 µM and the inhibition [2] was “Active”.

In the case of `CCOC(=O)c1cccc(Nc2ccc(OC)c3ccccc23)c1`, the Ki [1] is reported as 11.9 µM and the inhibition [2] is reported as “Active”.

With `Nc1ccc(Nc2cccc(C(=O)O)c2)c2ccccc12` the Ki [1] was 1.4 µM, the inhibition [2] was “Active” and the inhibition [5] was “Active”.

`Nc1cccc2c(Nc3cccc(C(=O)O)c3)cccc12` [listing 1 of 3 here] showed a Ki [1] of 0.8 µM.

In the case of `O=C(O)c1ccccc1C(=O)c1cc(O)cc2ccccc12`, the Ki [1] is reported as 34 µM and the inhibition [2] is reported as “Active”.

With `O=C(O)c1cccc(Nc2cccc3c(O)cccc23)c1` the Ki [1] was 2.9 µM and the inhibition [2] was “Active”.

In the case of `CCOC(=O)c1cccc(Nc2cccc3c(N)cccc23)c1`, the Ki [1] is reported as 36 µM and the inhibition [2] is reported as “Active”.

In the case of `CCOC(=O)c1ccccc1Nc1cccc2c(O)cccc12`, the Ki [1] is reported as 7.4 µM and the inhibition [2] is reported as “Active”.

`CCOC(=O)c1cccc(Nc2cccc3c(O)cccc23)c1` was tested, and the Ki [1] was 4.9 µM and the inhibition [2] was “Active”.

In the case of `CCOC(=O)c1ccccc1Nc1cccc2c(N)cccc12`, the Ki [1] is reported as 9.9 µM and the inhibition [2] is reported as “Active”.

With `O=C(O)c1cccc(Nc2cccc3ccccc23)c1` the inhibition [2] was “Active” and the Ki [4] was 30 µM.

`Nc1cccc2c(Nc3cccc(C(=O)O)c3)cccc12` [listing 2 of 3 here] was tested, and the inhibition [6] was “Active” and the inhibition [2] was “Active”.

For `O=C(O)c1cccc(Nc2cc(O)cc3ccccc23)c1`, the Ki [1] was 5.8 µM and the inhibition [2] was “Active”.

With `COc1ccc(Nc2cccc(C(=O)O)c2)c2ccccc12` the inhibition [2] was “Active” and the Ki [3] was 45 µM.

`COc1cc(Nc2cccc(C(=O)O)c2)c2ccccc2c1` was tested, and the inhibition [2] was “Active” and the Ki [3] was 55 µM.

`CCOC(=O)c1ccccc1Nc1cccc2ccccc12` was tested, and the inhibition [2] was “Active”, the Ki [7] was 0.4 µM and the Ki [3] was 2.8 µM. For the same molecule, the inhibition [8] was “inactive” and the Ki [9] was 0.6 µM.

In the case of `CCOC(=O)c1ccccc1Nc1cc(OC)cc2ccccc12`, the inhibition [2] is reported as “Active” and the Ki [3] is reported as 12.5 µM.

Work on `Nc1cccc2c(Nc3cccc(C(=O)O)c3)cccc12` [listing 3 of 3 here] yielded a Ki [7] of 4 µM and a Ki [9] of 0.6 µM.

In the case of `Nc1cccc2c(Nc3ccccc3C(=O)O)cccc12`, the Ki [1] is reported as 6.5 µM and the inhibition [2] is reported as “Active”.

For `O=C(O)c1ccccc1Nc1cc(O)cc2ccccc12`, the Ki [1] was 5.1 µM and the inhibition [2] was “Active”.

In the case of `O=C(O)c1ccccc1C(=O)c1cccc2ccccc12`, the inhibition [2] is reported as “Active” and the Ki [4] is reported as 69 µM.

For `O=C(O)c1ccccc1Nc1cccc2c(O)cccc12`, the Ki [1] was 13.4 µM and the inhibition [2] was “Active”.

`COc1cc(Nc2ccccc2C(=O)O)c2ccccc2c1` was tested, and the Ki [1] was 16.9 µM and the inhibition [2] was “Active”.

`O=C(O)c1cccc(Nc2ccc(O)c3ccccc23)c1` was tested, and the inhibition [2] was “Active” and the Ki [3] was 6.4 µM.

In the case of `COc1ccc(Nc2ccccc2C(=O)O)c2ccccc12`, the inhibition [2] is reported as “Active” and the Ki [3] is reported as 6.1 µM.

`CCOC(=O)c1ccccc1C(=O)c1cccc2ccccc12` was tested, and the inhibition [2] was “Active” and the Ki [4] was 54 µM.

`CCOC(=O)c1cccc(Nc2cccc3ccccc23)c1` was tested, and the inhibition [2] was “Active”, the Ki [3] was 7.3 µM and the Activity (A2058) was “Active”.

With `c1ccc(Nc2cccc3ccccc23)cc1` the inhibition [2] was “Active” and the Ki [4] was 32 µM.
